Experimental findings from ChEMBL document CHEMBL1833940, “Discovery of 3-(2,6-dichloro-3,5-dimethoxy-phenyl)-1-{6-[4-(4-ethyl-piperazin-1-yl)-phenylamino]-pyrimidin-4-yl}-1-methyl-urea (NVP-BGJ398), a potent and selective inhibitor of the fibroblast growth factor receptor family of receptor tyrosine kinase” (J Med Chem, 2011) are described below.

Molecules are shown by their SMILES. Calls of active or inactive are those of the source. The calls are words filed in the database; no cut-off is given here. A value given as a limit tells only on which side of the number the result lay.

The test system of data set [1] is RT-112. Briefly: Antitumor activity against human RT112 cells xenografted in nude Rowett rat assessed as tumour regression at 10 mg/kg, po qd administered for 20 days. Type of data set: functional. In a few lines:
(§1)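 Female nude Rowett rats aged 6–9 weeks were given 1×10^6 RT112 cells subcutaneously in HBSS/50% Matrigel. Treatment began at about 100 mm3 mean tumor volume (n = 8): monophosphate salt in acetate buffer pH 4.6/PEG300 (1:1) by gavage, 5 mL/kg, at 5, 10, 15 mg/kg/qd free base for 20 days. Tumors were measured by caliper (L×W×H×π/6). Readouts were T/C and % regression from start volume.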

The target of data set [2] is Phosphatidylinositol 4,5-bisphosphate 3-kinase catalytic subunit alpha isoform (Homo sapiens, UniProt P42336). Briefly: Inhibition of recombinant PI3Kalpha.
For data set [3], the system named is Rattus norvegicus. Briefly: Dose normalized AUC in Wistar rat at 5 mg/kg, iv by LC-MS/MS analysis. More on the design: dose 5 mg/kg, route intravenous. The note with it: in vivo. The data set is classed as ADME, organism-based. In a few lines:
(§2)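 Female Wistar rats received either an iv femoral-vein dose of 5 mg/kg in NMP/PEG200 (1:9) or an oral dose of monophosphate salt at 10 mg/kg (free base) in acetate buffer pH 4.6/PEG300. Plasma was sampled by sublingual bleeding at 0.083–24 h (n = 4 staggered, or n = 3–4 serial). Plasma levels were measured by LC-MS/MS (LOQ 10 ng/mL).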

Data set [4] relates to Tumour. The data set can be described thus: Drug uptake in tumor of nude rowett rat bearing human RT112 cells at 4.25 mg/kg, po administered as a single dose after 16 hrs by LC-MS/MS analysis. The data set is classed as ADME, organism-based, Neoplasm, RT-112. More on the design: dose 4.25 mg/kg, route oral. Conditions: in vivo. In a few lines: (§3)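 Nude Rowett rats bearing subcutaneous RT112 tumors (n = 4) received a single gavage of monophosphate salt at 4.25 or 8.51 mg/kg free base in acetate buffer pH 4.6/PEG300. Tumors were collected at intervals after dosing, frozen and homogenized in an equal volume of ice-cold PBS. Compound levels were measured by LC-MS/MS (LOQ 3 ng/mL).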

The target in data set [5] is Non-receptor tyrosine-protein kinase TYK2 (Homo sapiens, UniProt P29597). The data set can be described thus: Inhibition of recombinant TYK2. The method in brief:
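Purified recombinant kinases were tested under optimized conditions with peptide substrates. ATP was set at each kinase's Km. Phosphorylation was read out by microfluidic mobility shift, and IC50 values were determined.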

Data set [6] is described as follows: Tmax in plasma of RT112/luc1 cells implanted athymic nude mouse at 20 mg/kg, po by LC/MS/MS analysis. On the set-up: dose 20 mg/kg, route oral. Type of data set: ADME, organism-based. The method in brief: (§4)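 Female athymic nude mice carrying subcutaneous RT112/luc1 tumors (ca. 300–400 mm3). Dosing was 5 mg/kg iv by tail vein in NMP/PEG200 (1:9) or 20 mg/kg by oral gavage as a suspension in PEG300/D5W (2:1). Groups (n = 4) were sacrificed from 0.083 to 24 h. Plasma and tumor were measured by LC-MS/MS (LOQ 5 ng/mL, 10 ng/g). Noncompartmental analysis used the linear trapezoidal AUC; F was calculated from dose-normalized AUC.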

The nature of data set [7]: Inhibition of recombinant PKA. The method in brief: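 Purified recombinant kinases with peptide substrates and ATP at each kinase's Km. Read-out was microfluidic mobility shift.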
For a further data set, the system named is HT1197. Briefly: Antiproliferative activity against human HT1197 cells after 72 hrs. Type of data set: functional, cell-based. The note with it: HT1197, 72 h. In a few lines: (§5)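 Bladder cancer lines from ATCC or DSMZ were seeded in 96-well plates (RT4, RT112 at 8500 cells/well; others at 5000 cells/well) in growth medium. Compound dilutions or DMSO were added 24 h later and incubated 72 h. Cells were fixed with glutaraldehyde, stained with 0.05% methylene blue and eluted with 3% HCl, then OD650 nm was read.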

Data set [8] is described as follows: Volume of distribution at steady state in RT112/luc1 cells implanted athymic nude mouse at 5 mg/kg, iv by LC/MS/MS. The note with it: in vivo, read-out: Vdss. More on the design: dose 5 mg/kg, route intravenous. The data set is classed as ADME, organism-based. The method in brief: as §4
The test system of data set [9] is Rattus norvegicus. The data set can be described thus: Toxicity in nude Rowett rat xenografted with human RT112 cells assessed as morbidity at 5 mg/kg, po qd administered for 20 days. On the set-up: dose 5 mg/kg, route oral. Conditions: in vivo, 480 h. Type of data set: organism-based, RT-112. The method in brief: (§6)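 Female nude Rowett rats carried subcutaneous RT112 tumors (1 × 10^6 cells in Matrigel), starting at about 100 mm3. The monophosphate salt was gavaged daily for 20 days at 5, 10 or 15 mg/kg (free base) in acetate buffer pH 4.6/PEG300 (1:1), n = 8. Body weight and morbidity were monitored; ANOVA with Dunnett's test.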

Data set [10] concerns the target Tyrosine-protein kinase HCK (Homo sapiens, UniProt P08631). The data set can be described thus: Inhibition of recombinant HCK. The method in brief:
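Purified recombinant kinases under optimized conditions with peptide substrates. ATP was set at each kinase's Km. Phosphorylation was read by microfluidic mobility-shift separation of substrate and product; IC50 determined.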

Data set [11] in a line: Half life in plasma of RT112/luc1 cells implanted athymic nude mouse at 5 mg/kg, iv by LC/MS/MS analysis. Type of data set: ADME, organism-based. On the set-up: dose 5 mg/kg, route intravenous. The method in brief:
(§7)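 Female athymic nude mice carried subcutaneous RT112/luc1 tumors (5×10^6 cells, 50% Matrigel; about 300–400 mm3). Dosing was either 5 mg/kg iv by tail vein in NMP/PEG200 (1:9) or 20 mg/kg oral suspension in PEG300/D5W (2:1). Groups of mice (n = 4) were sacrificed at 0.083–24 h. Plasma and tumor levels were measured by LC-MS/MS (LOQ 5 ng/mL, 10 ng/g).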

Data set [12] has as its system RT-112. Briefly: Antitumor activity against human RT112 cells xenografted in athymic nude mouse assessed as tumor growth inhibition at 10 mg/kg, po administered for 12 days. Type of data set: functional, organism-based. More on the design: dose 10 mg/kg. The method in brief: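 Female HsdNpa:Athymic Nude-nu mice received RT112/luc1 cells (luciferase retroviral line; about 1–2×10^5 cells) into the bladder lumen. Oral treatment started 14 days after inoculation: suspension in PEG300/D5W (2:1) at 10 or 30 mg/kg/qd for 12 days. Tumor burden was measured by IVIS bioluminescence 10 min after iv D-luciferin. T/C was computed from change in light emission; ANOVA with Dunnett's test.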

Data set [13] concerns RT-112. Briefly: Antiproliferative activity against human RT112 cells overexpressing wild type FGFR3 after 72 hrs. Type of data set: functional, cell-based. The note with it: RT-112, 72 h. The method in brief: as §5
The target of data set [14] is Phosphatidylinositol 4,5-bisphosphate 3-kinase catalytic subunit delta isoform (Homo sapiens, UniProt O00329). Briefly: Inhibition of recombinant PI3Kdelta by luminescent kinase assay.
Data set [15] is described as follows: Cmax in Wistar rat at 5 mg/kg, iv after 5 mins by LC-MS/MS analysis. Type of data set: ADME, organism-based. More on the design: dose 5 mg/kg, route intravenous. Conditions: in vivo. In a few lines: as §2
Data set [16] concerns RT-112. The data set can be described thus: Antitumor activity against human RT112 cells xenografted in nude Rowett rat assessed as tumour stasis at 5 mg/kg, po qd administered for 20 days. Type of data set: functional, organism-based. More on the design: dose 5 mg/kg. In a few lines:
as §1

Data set [17] concerns Rattus norvegicus. The data set can be described thus: Toxicity in nude Rowett rat xenografted with human RT112 cells assessed as body weight loss at 5 mg/kg, po qd administered for 20 days. Type of data set: organism-based, RT-112. On the set-up: dose 5 mg/kg, route oral. The note with it: in vivo, 480 h. In a few lines:
as §6

Data set [18] in a line: Half life in tumor of RT112/luc1 cells implanted in athymic nude mouse at 5 mg/kg, iv by LC/MS/MS analysis. The data set is classed as ADME, organism-based, Neoplasm. More on the design: dose 5 mg/kg, route intravenous. The method in brief:
as §7

In data set [19] the test system is Tumour. Briefly: Drug uptake in tumour of nude Rowett rat bearing human RT112 cells at 8.51 mg/kg, po administered as a single dose after 16 hrs by LC-MS/MS analysis. The data set is classed as ADME, organism-based, Neoplasm, RT-112. More on the design: dose 8.51 mg/kg, route oral. Conditions: in vivo. The method in brief:
as §3

For data set [20], the target named is Tyrosine-protein kinase CSK (Homo sapiens, UniProt P41240). Briefly: Inhibition of recombinant CSK. In a few lines:
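Purified recombinant kinases under optimized conditions, with peptide substrates and ATP at each kinase's Km. Phosphorylation was read out by microfluidic mobility shift, and IC50 values were obtained.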

Data set [21] can be described thus: Oral bioavailability RT112/luc1 cells implanted athymic nude mouse. The data set is classed as ADME, organism-based. Conditions: in vivo. The method in brief: as §4

Non-receptor tyrosine-protein kinase TYK2, sequence (P29597 whole entry): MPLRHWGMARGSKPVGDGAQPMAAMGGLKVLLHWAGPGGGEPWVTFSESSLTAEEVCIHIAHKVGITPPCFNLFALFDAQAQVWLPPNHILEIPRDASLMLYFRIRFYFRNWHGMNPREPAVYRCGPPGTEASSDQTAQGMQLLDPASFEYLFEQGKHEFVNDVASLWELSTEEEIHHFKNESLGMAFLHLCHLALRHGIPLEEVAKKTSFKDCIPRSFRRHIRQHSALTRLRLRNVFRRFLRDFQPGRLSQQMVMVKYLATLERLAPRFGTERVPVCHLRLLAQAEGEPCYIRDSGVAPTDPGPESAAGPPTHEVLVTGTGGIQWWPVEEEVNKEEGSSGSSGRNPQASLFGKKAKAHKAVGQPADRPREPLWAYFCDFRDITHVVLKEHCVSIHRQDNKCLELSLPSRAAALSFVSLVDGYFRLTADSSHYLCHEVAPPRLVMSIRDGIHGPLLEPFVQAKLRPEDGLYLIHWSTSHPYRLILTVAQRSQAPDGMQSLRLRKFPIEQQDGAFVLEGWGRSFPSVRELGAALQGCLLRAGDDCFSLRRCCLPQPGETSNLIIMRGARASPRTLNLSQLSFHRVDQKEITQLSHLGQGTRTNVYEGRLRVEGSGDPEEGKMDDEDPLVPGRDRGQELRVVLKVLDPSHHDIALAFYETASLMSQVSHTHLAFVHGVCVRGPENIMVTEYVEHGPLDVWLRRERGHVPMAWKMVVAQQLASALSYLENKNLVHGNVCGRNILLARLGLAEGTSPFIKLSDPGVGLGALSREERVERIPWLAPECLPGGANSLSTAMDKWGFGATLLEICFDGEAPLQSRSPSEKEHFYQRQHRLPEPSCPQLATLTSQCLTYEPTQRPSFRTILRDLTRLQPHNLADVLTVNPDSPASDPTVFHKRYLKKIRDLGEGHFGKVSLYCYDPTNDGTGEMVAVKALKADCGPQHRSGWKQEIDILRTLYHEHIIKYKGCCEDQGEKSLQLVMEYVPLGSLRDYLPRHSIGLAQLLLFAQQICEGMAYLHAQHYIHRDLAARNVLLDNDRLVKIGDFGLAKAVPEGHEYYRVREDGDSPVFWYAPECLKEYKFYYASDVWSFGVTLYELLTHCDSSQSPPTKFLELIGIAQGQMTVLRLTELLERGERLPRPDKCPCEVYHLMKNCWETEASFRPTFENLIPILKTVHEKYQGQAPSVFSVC
Tyrosine-protein kinase HCK, sequence (P08631 whole entry): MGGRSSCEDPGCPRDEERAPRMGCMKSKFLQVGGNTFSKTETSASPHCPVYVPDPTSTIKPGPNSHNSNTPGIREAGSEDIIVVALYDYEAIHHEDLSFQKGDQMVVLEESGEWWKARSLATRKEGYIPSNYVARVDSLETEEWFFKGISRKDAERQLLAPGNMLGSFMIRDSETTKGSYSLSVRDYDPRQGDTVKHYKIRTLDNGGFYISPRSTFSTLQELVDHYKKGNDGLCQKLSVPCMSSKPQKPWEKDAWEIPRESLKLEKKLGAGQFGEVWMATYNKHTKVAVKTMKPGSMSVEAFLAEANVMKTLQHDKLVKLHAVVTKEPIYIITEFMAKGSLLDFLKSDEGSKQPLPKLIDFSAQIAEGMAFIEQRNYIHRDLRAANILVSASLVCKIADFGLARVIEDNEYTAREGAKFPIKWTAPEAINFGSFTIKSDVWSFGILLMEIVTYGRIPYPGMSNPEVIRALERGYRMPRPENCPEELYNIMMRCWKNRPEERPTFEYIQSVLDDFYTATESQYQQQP
Phosphatidylinositol 4,5-bisphosphate 3-kinase catalytic subunit delta isoform, sequence (O00329 whole entry, canonical isoform): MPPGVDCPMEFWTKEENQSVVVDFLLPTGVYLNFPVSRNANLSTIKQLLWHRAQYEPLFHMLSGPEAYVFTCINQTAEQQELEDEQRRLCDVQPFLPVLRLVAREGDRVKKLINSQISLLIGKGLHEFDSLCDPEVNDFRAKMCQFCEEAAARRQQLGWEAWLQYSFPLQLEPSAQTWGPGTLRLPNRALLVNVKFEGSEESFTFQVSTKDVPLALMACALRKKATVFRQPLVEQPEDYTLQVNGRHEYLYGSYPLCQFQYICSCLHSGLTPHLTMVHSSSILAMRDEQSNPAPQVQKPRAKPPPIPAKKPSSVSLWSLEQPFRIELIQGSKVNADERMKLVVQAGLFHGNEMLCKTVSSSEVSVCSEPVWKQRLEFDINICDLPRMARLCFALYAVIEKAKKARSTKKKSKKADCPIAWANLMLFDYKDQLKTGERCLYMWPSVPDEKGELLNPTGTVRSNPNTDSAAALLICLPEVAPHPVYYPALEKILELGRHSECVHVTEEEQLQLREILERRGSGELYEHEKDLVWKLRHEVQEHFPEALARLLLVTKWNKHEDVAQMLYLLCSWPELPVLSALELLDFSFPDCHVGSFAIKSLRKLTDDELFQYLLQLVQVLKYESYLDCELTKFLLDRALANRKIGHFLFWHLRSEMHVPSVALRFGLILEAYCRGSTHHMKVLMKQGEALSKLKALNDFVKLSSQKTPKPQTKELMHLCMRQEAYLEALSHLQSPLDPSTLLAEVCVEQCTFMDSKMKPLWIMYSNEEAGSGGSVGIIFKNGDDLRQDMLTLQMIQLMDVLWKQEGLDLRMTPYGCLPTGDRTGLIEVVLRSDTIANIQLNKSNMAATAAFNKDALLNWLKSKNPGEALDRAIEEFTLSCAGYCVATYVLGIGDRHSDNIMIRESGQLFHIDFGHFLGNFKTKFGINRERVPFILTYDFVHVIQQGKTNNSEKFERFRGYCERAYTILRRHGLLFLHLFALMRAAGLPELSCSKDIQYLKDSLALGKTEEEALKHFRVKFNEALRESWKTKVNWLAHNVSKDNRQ
Phosphatidylinositol 4,5-bisphosphate 3-kinase catalytic subunit alpha isoform, sequence (P42336 whole entry, canonical isoform): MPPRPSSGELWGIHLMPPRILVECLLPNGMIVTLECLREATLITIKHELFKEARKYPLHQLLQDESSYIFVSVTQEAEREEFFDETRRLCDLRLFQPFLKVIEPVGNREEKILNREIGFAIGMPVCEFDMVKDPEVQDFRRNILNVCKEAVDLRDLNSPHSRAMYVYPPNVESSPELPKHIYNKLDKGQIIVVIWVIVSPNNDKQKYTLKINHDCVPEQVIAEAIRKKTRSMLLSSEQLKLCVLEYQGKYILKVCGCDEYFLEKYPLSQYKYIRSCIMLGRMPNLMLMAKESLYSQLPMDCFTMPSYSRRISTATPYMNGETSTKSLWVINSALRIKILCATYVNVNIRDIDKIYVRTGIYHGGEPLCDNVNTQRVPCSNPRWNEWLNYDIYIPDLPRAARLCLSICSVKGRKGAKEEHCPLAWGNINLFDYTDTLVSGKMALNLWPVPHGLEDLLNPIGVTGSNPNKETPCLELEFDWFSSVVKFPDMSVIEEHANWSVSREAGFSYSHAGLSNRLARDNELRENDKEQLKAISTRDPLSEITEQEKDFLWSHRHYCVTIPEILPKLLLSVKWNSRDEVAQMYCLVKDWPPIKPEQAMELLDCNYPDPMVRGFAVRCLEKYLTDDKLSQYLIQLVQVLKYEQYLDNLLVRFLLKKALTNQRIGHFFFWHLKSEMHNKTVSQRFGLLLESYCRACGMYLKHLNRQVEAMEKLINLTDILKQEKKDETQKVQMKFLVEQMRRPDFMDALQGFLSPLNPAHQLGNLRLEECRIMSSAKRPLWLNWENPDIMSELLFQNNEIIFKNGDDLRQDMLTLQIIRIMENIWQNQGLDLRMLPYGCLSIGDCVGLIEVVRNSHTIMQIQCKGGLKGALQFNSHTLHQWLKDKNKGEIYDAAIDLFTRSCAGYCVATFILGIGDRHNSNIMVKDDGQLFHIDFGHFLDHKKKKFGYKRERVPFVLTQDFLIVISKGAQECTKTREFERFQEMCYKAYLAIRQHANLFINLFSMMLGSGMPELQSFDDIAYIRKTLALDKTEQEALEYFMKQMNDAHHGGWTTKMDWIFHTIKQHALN
Tyrosine-protein kinase CSK, sequence (P41240 whole entry): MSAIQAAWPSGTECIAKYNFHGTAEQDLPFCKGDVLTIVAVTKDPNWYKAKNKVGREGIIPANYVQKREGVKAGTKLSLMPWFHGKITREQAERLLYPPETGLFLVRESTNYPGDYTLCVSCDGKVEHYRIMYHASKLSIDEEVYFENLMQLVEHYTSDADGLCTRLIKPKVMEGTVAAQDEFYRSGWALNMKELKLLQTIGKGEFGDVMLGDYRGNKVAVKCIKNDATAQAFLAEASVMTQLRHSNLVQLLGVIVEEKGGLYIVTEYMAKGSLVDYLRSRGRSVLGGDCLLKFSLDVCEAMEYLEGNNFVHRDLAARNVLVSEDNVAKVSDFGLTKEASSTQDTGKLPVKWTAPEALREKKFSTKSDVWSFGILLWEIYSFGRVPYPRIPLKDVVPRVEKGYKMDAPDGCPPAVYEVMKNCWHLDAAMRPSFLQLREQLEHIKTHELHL

`CCN1CCN(c2ccc(Nc3cc(N(C)C(=O)Nc4c(Cl)c(OC)cc(OC)c4Cl)ncn3)cc2)CC1.O=P(O)(O)O` [INFIGRATINIB PHOSPHATE]: the values for the Activity in the data set with RT-112 [1], in the data set on Rattus norvegicus [9] and in the data set with Rattus norvegicus [17] were 66%, “Non-toxic” and “Non-toxic”, respectively. The IC50 in data set [2] is greater than 9 µM; in data set [5] it was greater than 10 µM; in data set [7], greater than 10 µM; with HT1197 it was 1.16 µM; in data set [10] it was greater than 10 µM; in the data set with RT-112 [13], 0.005 µM. The IC50 in [14] is greater than 9 µM; in data set [20] it was greater than 10 µM. In the data set with Rattus norvegicus [3], this compound registered an AUC/dose of 0.49 µM·h. Besides, the Drug uptake in the data set with Tumour [4] came to 0.3 nmol/g; in the data set with Tumour [19], 0.62 nmol/g. Moreover, in [6], the Tmax turned out to be 1 h. Moreover, in data set [8], the Vd was determined as 26 L/kg. The values for the half-life in data set [11] and in data set [18] were 9.3 h and 6.7 h, respectively. In the data set with RT-112 [12], the inhibition entry was “Active”. Besides, the Cmax in data set [15] is 970 nM. In the data set on RT-112 [16], the outcome was Active. For the same compound, the bioavailability in data set [21] was determined as 32%.
